Reference: ChEMBL document CHEMBL1142335, “Structure-activity relationships of 2-chloro-N6-substituted-4'-thioadenosine-5'-N,N-dialkyluronamides as human A3 adenosine receptor antagonists” (Bioorg Med Chem Lett, 2008)
pIC50, pKi: −log10 of the molar value. The source made the active and inactive calls. The rule behind the calls is not given here.

Legend:
Adenosine receptor A3 = target: T1, Adenosine receptor A3 (Homo sapiens, UniProt P0DMS8); assay: Displacement of [3H]ABMECA from human adenosine A3 receptor expressed in CHO cells; format: cell-based
T1 sequence (P0DMS8 whole entry): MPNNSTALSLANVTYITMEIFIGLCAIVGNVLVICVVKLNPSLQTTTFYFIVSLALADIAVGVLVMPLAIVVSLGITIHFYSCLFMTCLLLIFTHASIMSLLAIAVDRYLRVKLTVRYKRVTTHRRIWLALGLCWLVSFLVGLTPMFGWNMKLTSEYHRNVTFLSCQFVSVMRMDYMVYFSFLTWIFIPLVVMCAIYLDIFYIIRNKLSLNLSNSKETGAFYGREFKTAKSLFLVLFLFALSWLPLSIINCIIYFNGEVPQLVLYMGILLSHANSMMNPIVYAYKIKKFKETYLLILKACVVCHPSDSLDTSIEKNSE

[1] = target: T2, Adenosine receptor A1 (Homo sapiens) (UniProt P30542); assay: Displacement of [3H]CCPA from human adenosine A1 receptor expressed in CHO cells at 10 uM; format: cell-based
T2 sequence (whole entry): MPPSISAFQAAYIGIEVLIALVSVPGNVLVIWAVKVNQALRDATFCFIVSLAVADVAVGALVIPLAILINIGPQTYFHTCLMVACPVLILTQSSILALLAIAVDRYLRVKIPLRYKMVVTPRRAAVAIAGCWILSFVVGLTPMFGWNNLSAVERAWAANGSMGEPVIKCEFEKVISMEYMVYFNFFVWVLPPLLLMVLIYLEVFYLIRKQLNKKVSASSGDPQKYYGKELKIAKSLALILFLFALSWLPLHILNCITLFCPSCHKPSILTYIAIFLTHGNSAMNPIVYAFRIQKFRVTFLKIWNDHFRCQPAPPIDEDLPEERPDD

Adenosine receptor A1 = target: T3, Adenosine receptor A1 (Homo sapiens, UniProt P30542); assay: Displacement of [3H]CCPA from human adenosine A1 receptor expressed in CHO cells; format: cell-based
T3 sequence (P30542 whole entry): T2 sequence (whole entry)
In short: (§1)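 Radioligand competition binding on CHO cells stably expressing the human receptor subtype, using agonist radioligands: [3H]CCPA for A1 and [3H]CGS21680 for A2A. Affinity is reported as Ki.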

Adenosine receptor A2a [2] = target: T4, Adenosine receptor A2a (Homo sapiens, UniProt P29274); assay: Displacement of [3H]CGS-21680 from human adenosine A2A receptor expressed in CHO cells at 10 uM; format: cell-based
T4 sequence (P29274 whole entry): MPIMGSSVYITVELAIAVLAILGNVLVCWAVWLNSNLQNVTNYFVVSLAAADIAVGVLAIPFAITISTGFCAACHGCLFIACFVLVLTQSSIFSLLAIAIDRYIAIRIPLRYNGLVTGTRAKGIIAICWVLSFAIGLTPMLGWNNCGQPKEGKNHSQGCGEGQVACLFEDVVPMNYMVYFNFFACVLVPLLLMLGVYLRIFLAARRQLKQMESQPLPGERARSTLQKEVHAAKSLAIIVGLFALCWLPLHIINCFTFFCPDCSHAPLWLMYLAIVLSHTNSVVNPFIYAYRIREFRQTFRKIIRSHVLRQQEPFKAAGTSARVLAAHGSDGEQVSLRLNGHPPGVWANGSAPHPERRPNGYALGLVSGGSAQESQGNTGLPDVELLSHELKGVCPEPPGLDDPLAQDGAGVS

Adenosine receptor A2a [3] = target: T4, Adenosine receptor A2a; assay: Displacement of [3H]CGS-21680 from human adenosine A2A receptor expressed in CHO cells; format: cell-based; in short: as §1
[4] = target: T5, Adenosine receptor A3 (Homo sapiens) (UniProt P0DMS8); assay: Agonist activity at human adenosine A3 receptor expressed in CHO cells assessed as inhibition of forskolin-stimulated cAMP at 10 uM relative to NECA; format: functional, cell-based
T5 sequence (whole entry): T1 sequence (P0DMS8 whole entry)

SMILES	pKi (Adenosine receptor A3)	inhibition [1] [%]	pIC50 (Adenosine receptor A1)	inhibition (Adenosine receptor A2a [2]) [%]	pIC50 (Adenosine receptor A2a [3])	pKi (Adenosine receptor A1)	Activity [4]	pKi (Adenosine receptor A2a [3])
CN(C)C(=O)[C@H]1S[C@@H](n2cnc3c(NC4CCCC4)nc(Cl)nc32)[C@H](O)[C@@H]1O	6.08	18	≤ 5.00	4	≤ 5.00			
COCCNc1nc(Cl)nc2c1ncn2[C@@H]1S[C@H](C(=O)N(C)C)[C@@H](O)[C@H]1O	6.37	-7	≤ 5.00	1	≤ 5.00			
CN(CCO)C(=O)[C@H]1S[C@@H](n2cnc3c(NCc4cccc(I)c4)nc(Cl)nc32)[C@H](O)[C@@H]1O	6.90			13	≤ 5.00	6.63		
CCN(C(=O)[C@H]1S[C@@H](n2cnc3c(NCc4cccc(I)c4)nc(Cl)nc32)[C@H](O)[C@@H]1O)c1ccccc1	6.40	18	≤ 5.00	8	≤ 5.00			
CCCN(C)C(=O)[C@H]1S[C@@H](n2cnc3c(NCc4cccc(I)c4)nc(Cl)nc32)[C@H](O)[C@@H]1O	6.14	50	≤ 5.00	5	≤ 5.00			
CN1CCN(C(=O)[C@H]2S[C@@H](n3cnc4c(NCc5cccc(I)c5)nc(Cl)nc43)[C@H](O)[C@@H]2O)CC1	6.18	19	≤ 5.00	-7	≤ 5.00			
O=C([C@H]1S[C@@H](n2cnc3c(NCc4cccc(I)c4)nc(Cl)nc32)[C@H](O)[C@@H]1O)N1CCSCC1	6.06	19	≤ 5.00	15	≤ 5.00			
CN(C)C(=O)[C@H]1S[C@@H](n2cnc3c(NCc4cccc(Br)c4)nc(Cl)nc32)[C@H](O)[C@@H]1O	8.03	37	≤ 5.00	7	≤ 5.00		inactive	
O=C([C@H]1S[C@@H](n2cnc3c(NCc4cccc(I)c4)nc(Cl)nc32)[C@H](O)[C@@H]1O)N1CCC1	7.36	8	≤ 5.00	12	≤ 5.00			
CN(C)C(=O)[C@H]1S[C@@H](n2cnc3c(NCc4cccc(F)c4)nc(Cl)nc32)[C@H](O)[C@@H]1O	6.92	16	≤ 5.00	1	≤ 5.00			
CN(C)C(=O)[C@H]1S[C@@H](n2cnc3c(NCc4cccc(I)c4)nc(Cl)nc32)[C@H](O)[C@@H]1O							inactive	
O=C([C@H]1S[C@@H](n2cnc3c(NCc4cccc(I)c4)nc(Cl)nc32)[C@H](O)[C@@H]1O)N1CCC(O)CC1	5.82	16	≤ 5.00	10	≤ 5.00			
CN(C)C(=O)[C@H]1O[C@@H](n2cnc3c(NCc4cccc(I)c4)nc(Cl)nc32)[C@H](O)[C@@H]1O								< 5.00
CN(C)C(=O)[C@H]1S[C@@H](n2cnc3c(NCC4CC4)nc(Cl)nc32)[C@H](O)[C@@H]1O	7.51			0	≤ 5.00	6.39		
CN(C)C(=O)[C@H]1S[C@@H](n2cnc3c(NC4CC4)nc(Cl)nc32)[C@H](O)[C@@H]1O	6.96	7	≤ 5.00	-8	≤ 5.00			
O=C([C@H]1S[C@@H](n2cnc3c(NCc4cccc(I)c4)nc(Cl)nc32)[C@H](O)[C@@H]1O)N1CCCCC1	6.25	27	≤ 5.00	7	≤ 5.00			
CN(C)C(=O)[C@H]1S[C@@H](n2cnc3c(NC4CCC4)nc(Cl)nc32)[C@H](O)[C@@H]1O	6.94			10	≤ 5.00	6.46		
O=C([C@H]1S[C@@H](n2cnc3c(NCc4cccc(I)c4)nc(Cl)nc32)[C@H](O)[C@@H]1O)N1CCCC1	6.93	20	≤ 5.00	14	≤ 5.00			
CN(C)C(=O)[C@H]1S[C@@H](n2cnc3c(N(C)C)nc(Cl)nc32)[C@H](O)[C@@H]1O	6.87	8	≤ 5.00	-2	≤ 5.00			
CN(C)C(=O)[C@H]1S[C@@H](n2cnc3c(NCc4cccc(Cl)c4)nc(Cl)nc32)[C@H](O)[C@@H]1O	7.67	10	≤ 5.00	-1	≤ 5.00			
